Experimental data as given in ChEMBL document CHEMBL1150066, “Cytotoxic activity of tetraprenylphenols related to suillin, an antitumor principle from Suillus granulatus” (J Nat Prod, 1992).
Converted amounts (≈) assume the structure as drawn.

Experiments:
Format in all cases: functional, cell-based
[1] = system: KB; assay: Cytotoxicity against human KB cells after 72 hrs by MTT assay
Summary of the method: (§1)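 Cells per well: NSCLC-N6 0.2×10^5, KB 0.1×10^5, P388 0.05×10^5, in RPMI 1640 with 5% fetal calf serum, penicillin/streptomycin and 2 mM glutamine. Test solution added at decreasing concentrations in duplicate wells, then 72 h at 37° in 5% CO2. MTT added for 4 h, formazan dissolved in […], A570 read. IC50 taken from the dose/effect curve relative to controls.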

[2] = system: P388; assay: Cytotoxicity against mouse P388 cells after 72 hrs by MTT assay; conditions: P388, 72 h; summary of the method: as §1
[3] = Cytotoxicity against human NSCLC-N6 cells after 72 hrs by MTT assay; conditions: NSCLC-N6, 72 h; summary of the method: as §1
[4] = system: KB; assay: Cytotoxicity against human KB cells at 10 ug/ml after 72 hrs by MTT assay
[5] = system: KB; assay: Cytotoxicity against human KB cells at 5 ug/ml after 72 hrs by MTT assay
[6] = system: P388; assay: Cytotoxicity against mouse P388 cells at 5 ug/ml after 72 hrs by MTT assay
[7] = Cytotoxicity against human NSCLC-N6 cells at 5 ug/ml after 72 hrs by MTT assay

Row | SMILES | IC50 [1] [µg/mL] | IC50 [2] [µg/mL] | IC50 [3] [µg/mL] | IC50 [4] | IC50 [5] | IC50 [6] | IC50 [7]
1 | CC(=O)Oc1ccc2c(c1OC(C)=O)CCC(C)(CCCC(C)CCCC(C)CCCC(C)C)O2 (configuration not stated) | 1.1 (≈ 2.25 µM) | 0.7 (≈ 1.43 µM) | 0.9 (≈ 1.84 µM) | – | – | – | –
2 | CC(=O)Oc1ccc(OC(C)=O)c(OC(C)=O)c1C/C=C(\C)CC/C=C(\C)CC/C=C(\C)CCC=C(C)C | 2 (≈ 3.81 µM) | 5 (≈ 9.53 µM) | 1.9 (≈ 3.62 µM) | – | – | – | –
3 | COc1ccc(OC)c(OC)c1C/C=C(\C)CC/C=C(\C)CC/C=C(\C)CCC=C(C)C | – | > 10 | > 10 | Not Active | – | – | –
4 | CC(=O)Oc1c(O)ccc(O)c1C/C=C(\C)CC/C=C(\C)CC/C=C(\C)CCC=C(C)C | 2.5 (≈ 5.67 µM) | 0.9 (≈ 2.04 µM) | 2.9 (≈ 6.58 µM) | – | – | – | –
5 | COc1ccc(O)c(O)c1C/C=C(\C)CC/C=C(\C)CC/C=C(\C)CCC=C(C)C | – | 2.8 (≈ 6.79 µM) | > 5 | – | Not Active | – | –
6 | COc1ccc(OC(C)=O)c(C/C=C(\C)CC/C=C(\C)CC/C=C(\C)CCC=C(C)C)c1OC | 7.5 (≈ 16 µM) | 3.7 (≈ 7.89 µM) | 5.8 (≈ 12.4 µM) | – | – | – | –
7 | COc1c(O)cc(O)cc1C/C=C(\C)CC/C=C(\C)CC/C=C(\C)CCC=C(C)C | 5 (≈ 12.1 µM) | 2.1 (≈ 5.09 µM) | 2.2 (≈ 5.33 µM) | – | – | – | –
8 | CC(C)=CCC/C(C)=C/CC/C(C)=C/CCC1(C)C=Cc2c(ccc(O)c2O)O1 (configuration not stated) | – | – | – | – | Not Active | Not Active | Not Active
9 | CC(=O)Oc1cc(C/C=C(\C)CC/C=C(\C)CC/C=C(\C)CCC=C(C)C)c(OC(C)=O)c(OC(C)=O)c1 | 0.9 (≈ 1.72 µM) | 0.4 (≈ 0.762 µM) | 0.8 (≈ 1.52 µM) | – | – | – | –
10 | CC(=O)Oc1ccc(O)c(O)c1C/C=C(\C)CC/C=C(\C)CC/C=C(\C)CCC=C(C)C [TETRAPRENYLPHENOLSUILLIN] | 0.7 (≈ 1.59 µM) | 0.8 (≈ 1.82 µM) | 1 (≈ 2.27 µM) | – | – | – | –
11 | CC(=O)Oc1ccc(O)c(O)c1CCC(C)CCCC(C)CCCC(C)CCCC(C)C (configuration not stated) | 6.3 (≈ 14 µM) | 8.2 (≈ 18.3 µM) | 4.5 (≈ 10 µM) | – | – | – | –
12 | CC(=O)Oc1ccc2c(c1OC(C)=O)C=CC(C)(CC/C=C(\C)CC/C=C(\C)CCC=C(C)C)O2 (configuration not stated) | 1 (≈ 2.08 µM) | 0.3 (≈ 0.624 µM) | 0.7 (≈ 1.46 µM) | – | – | – | –
13 | CC(=O)Oc1c(O)cc(O)cc1C/C=C(\C)CC/C=C(\C)CC/C=C(\C)CCC=C(C)C | – | 2.3 (≈ 5.22 µM) | 2.3 (≈ 5.22 µM) | – | Not Active | – | –
14 | CC(=O)Oc1ccc(OC(C)=O)c(OC(C)=O)c1CCC(C)CCCC(C)CCCC(C)CCCC(C)C (configuration not stated) | > 10 | > 16.6 | 9 (≈ 16.9 µM) | – | – | – | –
